{
  "source": "ChEMBL document CHEMBL1126696",
  "about": "“N-(arylalkyl)farnesylamines: new potent squalene synthetase inhibitors” (J Med Chem, 1993)",
  "key": {"Squalene synthase [1]": {"biological_target": "T1, Squalene synthase (Rattus norvegicus, UniProt Q02769)", "T1 sequence (Q02769 whole entry)": "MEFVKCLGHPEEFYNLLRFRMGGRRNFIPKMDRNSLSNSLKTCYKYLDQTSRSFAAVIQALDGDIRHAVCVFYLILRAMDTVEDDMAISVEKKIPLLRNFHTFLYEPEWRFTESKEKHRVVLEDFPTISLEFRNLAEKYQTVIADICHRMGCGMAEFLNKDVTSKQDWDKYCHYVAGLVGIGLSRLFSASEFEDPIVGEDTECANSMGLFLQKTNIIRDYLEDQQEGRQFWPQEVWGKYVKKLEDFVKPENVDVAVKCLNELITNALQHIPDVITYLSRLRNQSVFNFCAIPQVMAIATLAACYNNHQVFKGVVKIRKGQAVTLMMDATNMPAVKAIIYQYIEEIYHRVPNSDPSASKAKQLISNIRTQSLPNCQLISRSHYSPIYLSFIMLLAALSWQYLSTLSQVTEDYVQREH", "assay": "Inhibitory activity against squalene synthetase in rat liver microsomes", "set-up": "species or system Microsome", "outline": "(§1)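 Rat liver microsomes (about 1 mg/mL protein) were prepared in pH 7.4 phosphate buffer with EDTA and stored at -80 °C. Samples were preincubated at 37 °C under nitrogen for 5 min. Final NADPH was 1.2 mM and MgCl2 5 mM. Tritiated farnesyl pyrophosphate started a 10-min reaction at 37 °C under nitrogen. Products were counted by liquid scintillation. Reactions ran in duplicate at several concentrations across at least four independent assays. IC50 was derived by linear regression of the pooled data.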"}, "Squalene synthase [2]": {"biological_target": "T1, Squalene synthase", "assay": "Tested for inhibitory activity against squalene synthetase in the presence of inorganic pyrophosphate (PPi)", "outline": "as §1"}},
  "note": "pIC50: −log10 of the molar value.",
  "data": [
    {"smiles": "CCN(C/C=C(\\C)CC/C=C(\\C)CCC=C(C)C)C/C=C(\\C)CC/C=C(\\C)CCC=C(C)C", "values": [
      {"measurement": "pIC50", "setting": "Squalene synthase [1]", "result": 3.74}
    ]},
    {"smiles": "CC(C)=CCC/C(C)=C/CCC(C)CNCc1cccnc1", "note": "(stereo not given)", "values": [
      {"measurement": "pIC50", "setting": "Squalene synthase [1]", "result": 4.64}
    ]},
    {"smiles": "CCNC/C=C(\\C)CC/C=C(\\C)CCC=C(C)C", "values": [
      {"measurement": "pIC50", "setting": "Squalene synthase [1]", "result": 6.22}
    ]},
    {"smiles": "CC(C)=CCC/C(C)=C/CC/C(C)=C/CNCc1cccnc1", "values": [
      {"measurement": "pIC50", "setting": "Squalene synthase [1]", "result": 7.30},
      {"measurement": "pIC50", "setting": "Squalene synthase [2]", "result": 8.40}
    ]},
    {"smiles": "CCN(C/C=C(\\C)CC/C=C(\\C)CCC=C(C)C)Cc1cccnc1", "values": [
      {"measurement": "pIC50", "setting": "Squalene synthase [1]", "result": 5.31}
    ]},
    {"smiles": "CC(C)=CCC/C(C)=C/CC/C(C)=C/COC/C=C(\\C)CC/C=C(\\C)CCC=C(C)C", "values": [
      {"measurement": "pIC50", "setting": "Squalene synthase [1]", "result": 3.08}
    ]},
    {"smiles": "CC(C)=CCC/C(C)=C/CC/C(C)=C/CNCc1ccncc1", "values": [
      {"measurement": "pIC50", "setting": "Squalene synthase [1]", "result": 7.00}
    ]},
    {"smiles": "CC(C)=CCC/C(C)=C/CC/C(C)=C/CNCc1ccccc1", "values": [
      {"measurement": "pIC50", "setting": "Squalene synthase [1]", "result": 7.00},
      {"measurement": "pIC50", "setting": "Squalene synthase [2]", "result": 8.00}
    ]},
    {"smiles": "CC(C)CCCC(C)CCCC(C)CCNCc1cccnc1", "note": "(stereo not given)", "values": [
      {"measurement": "pIC50", "setting": "Squalene synthase [1]", "result": 5.15}
    ]},
    {"smiles": "CC(C)=CCC/C(C)=C/CNCc1cccnc1", "values": [
      {"measurement": "pIC50", "setting": "Squalene synthase [1]", "result": 4.64}
    ]},
    {"smiles": "CC(C)=CCC/C(C)=C/CC/C(C)=C/CNC/C=C(\\C)CC/C=C(\\C)CCC=C(C)C", "values": [
      {"measurement": "pIC50", "setting": "Squalene synthase [1]", "result": 4.32}
    ]},
    {"smiles": "CC(C)=CCC/C(C)=C/CC/C(C)=C/COCc1cccnc1", "values": [
      {"measurement": "pIC50", "setting": "Squalene synthase [1]", "result": 4.48}
    ]},
    {"smiles": "CC(C)=CCC/C(C)=C/CC/C(C)=C/CNCC(C)CC/C=C(\\C)CCC=C(C)C", "note": "(stereo not given)", "values": [
      {"measurement": "pIC50", "setting": "Squalene synthase [1]", "result": 6.00}
    ]}
  ]
}
